What is called inhibition is the share of the control response that was lost under treatment. The Ki is a dissociation constant, usually derived from enzyme kinetics or from competition with a known ligand.

Among the data in ChEMBL document CHEMBL1150347, “A prodomain peptide of Plasmodium falciparum cysteine protease (falcipain-2) inhibits malaria parasite development” (J Med Chem, 2008) are Activity, inhibition and Ki values, retold here.

Calls of active or inactive are those of the source. The rule behind the calls is not given here. Residues, ends and D or L forms follow the SMILES beside them.

For experiment [1], the target named is T1, Falcipain 2 (Plasmodium falciparum) (UniProt Q9N6S8).
T1 sequence (whole entry): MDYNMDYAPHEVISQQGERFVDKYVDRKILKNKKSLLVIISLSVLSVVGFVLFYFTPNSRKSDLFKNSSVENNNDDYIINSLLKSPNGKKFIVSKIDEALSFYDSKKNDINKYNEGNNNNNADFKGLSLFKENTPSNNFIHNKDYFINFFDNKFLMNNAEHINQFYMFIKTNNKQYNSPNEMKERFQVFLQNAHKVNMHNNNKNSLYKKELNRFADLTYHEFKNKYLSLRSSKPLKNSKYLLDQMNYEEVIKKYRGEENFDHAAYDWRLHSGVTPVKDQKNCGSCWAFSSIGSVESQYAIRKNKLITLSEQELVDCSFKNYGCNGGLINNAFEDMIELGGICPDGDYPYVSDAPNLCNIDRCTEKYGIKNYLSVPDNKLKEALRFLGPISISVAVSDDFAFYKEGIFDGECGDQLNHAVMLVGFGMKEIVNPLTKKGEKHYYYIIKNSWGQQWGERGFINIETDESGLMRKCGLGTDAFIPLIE
Kind of experiment: Inhibition of Plasmodium falciparum falcipain-2 in RBC assessed as hemoglobin degradation after 24 hrs by SDS-PAGE. In a few lines: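 Ring-stage P. falciparum treated 24 h. Infected RBCs lysed with 0.15% saponin in PBS on ice for 10 min, then washed three times with cold PBS. About 1 × 10^6 parasites per lane run on 15% SDS-PAGE in Laemmli buffer; Coomassie staining used to look for undigested hemoglobin.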

The target of experiment [2] is T1, Falcipain 2 (Plasmodium falciparum). Nature of the experiment: Inhibition of Plasmodium falciparum 3D7 falcipain-2 in RBC assessed as Z-FR-AMC substrate hydrolysis by confocal microscopy relative to control. The settings on record: concentration not given here. In a few lines:
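3D7 cultures at 4-5% parasitemia given FITC-labelled peptide for 10 h at 24-28 h post-invasion. After washing in complete medium, Z-F-R-AMC added for 10 min. Confocal imaging: FITC excitation 488 nm, emission 505-530 nm; released AMC captured through a UV band-pass filter. Fluorescence averaged over selected whole parasites and compared with untreated infected cells.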

Experiment [3] has as its system Plasmodium falciparum. Nature of the experiment: Growth inhibition at 24 hrs of Plasmodium falciparum 3D7 by [3H]hypoxanthine uptake. Format: functional, organism-based. Summed up: (§1)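 Synchronized ring-stage P. falciparum-infected RBCs incubated 24 h with a range of peptide concentrations, with OVA peptide as control. About 1 µCi [3H]hypoxanthine added per well and cultures kept a further 24 h. Cells harvested and incorporated label counted by scintillation.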

The next experiment has as its target T2, Falcipain 2 (Plasmodium falciparum, UniProt Q9N6S8).
T2 sequence (Q9N6S8 whole entry): T1 sequence (whole entry)
Kind of experiment: (§2) Inhibition of Plasmodium falciparum recombinant falcipain-2. Summed up:
(§3)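 Refolded recombinant falcipain-2 at 200 nM, preincubated with peptide for 10 min at room temperature. Z-F-R-AMC then added at 7 µM in 100 mM sodium acetate pH 5.5 with 10 mM DTT. AMC release (ex 355/em 460 nm) followed for 30 min at room temperature. Km/Vmax from varied substrate; Ki from double-reciprocal plot; three experiments.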

For experiment [4], the system named is Plasmodium falciparum. Kind of experiment: Inhibition of Plasmodium falciparum recombinant falcipain-1. Summed up: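 Active recombinant falcipain-1 incubated with prodomain peptide; protease activity read as fluorescence from Z-FR-AMC cleavage at pH 5.5, followed over 30 min. Three independent sets of experiments.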
Experiment [5] has as its system Plasmodium falciparum. Kind of experiment: Growth inhibition at 24 hrs of Plasmodium falciparum 3D7 at 100 uM by [3H]hypoxanthine uptake. Type of experiment: functional. Summed up:
as §1

Experiment [6] relates to Plasmodium falciparum. Kind of experiment: Growth inhibition after 10 hrs of Plasmodium falciparum expressing KAHRP-His-GFP at 100 uM. Type of experiment: functional, organism-based. Summed up:
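KAHRP(-His)-GFP transgenic line, kept on 0.25 nM WR99210, sorbitol-synchronized, cultured in human RBCs (4% hematocrit) in RPMI. Peptide added at the ring stage. GFP fluorescence imaged after 3 h and 10 h of treatment, with bright field and DAPI; growth arrest read as loss of GFP signal.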

For experiment [7], the system named is Plasmodium falciparum. Kind of experiment: Growth inhibition as abnormal food vacuole formation after 36 hrs in Plasmodium falciparum trophozoite infected erythrocytes. Format: functional, organism-based.
Experiment [8] relates to Plasmodium falciparum. Nature of the experiment: Growth inhibition as merozoite release after 36 hrs in Plasmodium falciparum infected erythrocytes. Format: functional, organism-based.
The subject of experiment [9] is Plasmodium falciparum. Kind of experiment: Growth inhibition as reduced parasitaemia at 24 hrs for Plasmodium falciparum 3D7 by Giemsa-stained smear counting. The arrangement: scale not given: the % may be the effect or the level left.
Experiment [10] deals with T1, Falcipain 2 (Plasmodium falciparum). The experiment is described as §2. Summed up:
as §3

Consider `CC(C)C[C@H](NC(=O)[C@H]1O[C@@H]1C(=O)O)C(=O)NCCCCN=C(N)N`, for which the outcome in [1] was Active.

With `CC[C@H](C)[C@H](NC(=O)[C@H](Cc1ccccc1)NC(=O)[C@H](CCSC)NC(=O)[C@H](Cc1ccc(O)cc1)NC(=O)[C@H](Cc1ccccc1)NC(=O)[C@H](CCC(N)=O)NC(=O)[C@H](CC(N)=O)NC(=O)[C@@H](NC(=O)[C@H](Cc1cnc[nH]1)NC(=O)[C@H](CCC(=O)O)NC(=O)[C@H](C)NC(=O)[C@H](CC(N)=O)NC(=O)[C@H](CC(N)=O)NC(=O)[C@H](CCSC)NC(=O)[C@H](CC(C)C)NC(=S)Nc1cccc2c1C(=O)OC21c2ccccc2Oc2cc(O)ccc21)[C@@H](C)CC)C(=O)O` (some centres not stated), the inhibition in [2] is 50%.

Regarding `CSCC[C@H](NC(=O)[C@H](CC(N)=O)NC(=O)[C@@H](NC(=O)[C@H](CCCCN)NC(=O)[C@H](Cc1c[nH]cn1)NC(=O)[C@H](C)NC(=O)[C@H](CC(N)=O)NC(=O)[C@H](CCC(N)=O)NC(=O)[C@H](CC(C)C)NC(=O)[C@H](Cc1ccccc1)NC(=O)[C@@H](NC(=O)[C@H](CCC(N)=O)NC(=O)[C@H](Cc1ccccc1)NC(=O)[C@H](CCCNC(=N)N)NC(=O)[C@H](CCC(=O)O)NC(=O)[C@H](CCCCN)NC(=O)[C@H](CCSC)NC(=O)[C@@H](N)CCC(=O)O)C(C)C)C(C)C)C(=O)N[C@@H](Cc1c[nH]cn1)C(=O)N[C@@H](CC(N)=O)C(=O)O` (H-EMKERFQVFLQNAHKVNMHN-OH), the result in the experiment on Plasmodium falciparum [3] was inactive.

For `CC[C@H](C)[C@H](NC(=O)[C@H](Cc1ccccc1)NC(=O)[C@H](CCSC)NC(=O)[C@H](Cc1ccc(O)cc1)NC(=O)[C@H](Cc1ccccc1)NC(=O)[C@H](CCC(N)=O)NC(=O)[C@H](CC(N)=O)NC(=O)[C@@H](NC(=O)[C@H](Cc1c[nH]cn1)NC(=O)[C@H](CCC(=O)O)NC(=O)[C@H](C)NC(=O)[C@H](CC(N)=O)NC(=O)[C@H](CC(N)=O)NC(=O)[C@H](CCSC)NC(=O)[C@@H](N)CC(C)C)[C@@H](C)CC)C(=O)O` (H-LMNNAEHINQFYMFI-OH), at Falcipain 2, the Ki amounted to 3.8 µM. Moreover, the result in the experiment on Plasmodium falciparum [4] was inactive. In addition, testing at 100 µM in the experiment on Plasmodium falciparum [5] gave an inhibition of 50%. Further, the result (in the experiment with Plasmodium falciparum [6]; with Plasmodium falciparum [7]; in the experiment with Plasmodium falciparum [8]; in experiment [1]) was Active. The Activity in the experiment on Plasmodium falciparum [9] came out at 50%.

`CC[C@H](C)[C@H](NC(=O)[C@H](Cc1ccccc1)NC(=O)[C@@H](NC(=O)[C@H](Cc1ccc(O)cc1)NC(=O)[C@H](Cc1ccccc1)NC(=O)[C@H](CCC(N)=O)NC(=O)[C@H](CC(N)=O)NC(=O)[C@@H](NC(=O)[C@H](Cc1c[nH]cn1)NC(=O)[C@H](CCC(=O)O)NC(=O)[C@@H](NC(=O)[C@H](CC(N)=O)NC(=O)[C@H](CC(N)=O)NC(=O)[C@H](CCSC)NC(=O)[C@@H](N)CC(C)C)C(C)C)[C@@H](C)CC)[C@@H](C)O)C(=O)O` (H-LMNNVEHINQFYTFI-OH): the result in [10] was Active.

Take `CC(C)C[C@H](NC(=O)[C@H](Cc1ccccc1)NC(=O)[C@@H](NC(=O)[C@H](CCC(N)=O)NC(=O)[C@H](Cc1ccccc1)NC(=O)[C@@H](N)CCCNC(=N)N)C(C)C)C(=O)N[C@@H](CCC(N)=O)C(=O)N[C@@H](CC(N)=O)C(=O)N[C@@H](C)C(=O)N[C@@H](Cc1c[nH]cn1)C(=O)N[C@@H](CCCCN)C(=O)N[C@H](C(=O)O)C(C)C` (H-RFQVFLQNAHKV-OH): the outcome with Plasmodium falciparum [3] was inactive.

`CC[C@H](C)[C@H](NC(=O)[C@H](CCSC)NC(=O)[C@H](Cc1ccc(O)cc1)NC(=O)[C@H](Cc1ccccc1)NC(=O)[C@H](CCC(N)=O)NC(=O)[C@H](CC(N)=O)NC(=O)[C@@H](NC(=O)[C@H](Cc1cnc[nH]1)NC(=O)[C@H](CCC(=O)O)NC(=O)[C@H](C)NC(=O)[C@H](CC(N)=O)NC(=O)[C@H](CC(N)=O)NC(=O)[C@H](CCSC)NC(=O)[C@H](CC(C)C)NC(=O)[C@H](CCCCN)NC(=O)[C@H](CCCCN)NC(=O)[C@H](Cc1c[nH]c2ccccc12)NC(=O)[C@H](CCCCN)NC(=O)[C@H](CCSC)NC(=O)[C@H](CCCNC(=N)N)NC(=O)[C@H](CCCNC(=N)N)NC(=O)[C@H](CC(N)=O)NC(=O)[C@H](CCC(N)=O)NC(=O)[C@H](Cc1ccccc1)NC(=O)[C@H](Cc1c[nH]c2ccccc12)NC(=O)[C@@H](NC(=O)[C@H](CCCCN)NC(=O)[C@@H](NC(=O)[C@H](CCC(N)=O)NC(=O)[C@@H](N)CCCNC(=N)N)[C@@H](C)CC)[C@@H](C)CC)[C@@H](C)CC)C(=O)O` (H-RQIKIWFQNRRMKWKKLMNNAEHINQFYMI-OH) had an Activity in the experiment with Plasmodium falciparum [9] of 50%.

Regarding `CC[C@H](C)[C@H](N)C(=O)N[C@@H](CO)C(=O)N[C@@H](CCC(N)=O)C(=O)N[C@@H](C)C(=O)N[C@H](C(=O)N[C@@H](Cc1cnc[nH]1)C(=O)N[C@@H](C)C(=O)N[C@@H](C)C(=O)N[C@@H](Cc1cnc[nH]1)C(=O)N[C@@H](C)C(=O)N[C@@H](CCC(=O)O)C(=O)N[C@H](C(=O)N[C@@H](CC(N)=O)C(=O)N[C@@H](CCC(=O)O)C(=O)N[C@@H](C)C(=O)NCC(=O)N[C@@H](CCCNC(=N)N)C(=O)O)[C@@H](C)CC)C(C)C` [ovalbumin peptide] (H-ISQAVHAAHAEINEAGR-OH), the result (in experiment [10]; in the experiment with Plasmodium falciparum [3]) was inactive. The molecule further gave an inhibition at 100 µM in the experiment with Plasmodium falciparum [5] of 80%.
